Screens as filed in PubChem.
Only some compounds are listed: those with a hit (about 4.6% of all), similar ones and a draw of the others.
TAAR1 ag – agonists of human TAAR1 | CHO RD-HGA16 TAAR1, Fluo-8 calcium fluorescence; vehicle wells 0%, saturating PEA agonist 100% | activation, % at 3 µM | hit rate 0.99% among 360,000;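 active = activation above the mean activation of all test compounds in the run plus 3 SD, cut at about 38% in these data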
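test system = CHO RD-HGA16 cells carrying human TAAR1 plus Gα16 | schedule = 17-24 h seeding, 75 min 37 °C dye, 30 min RT | compound dosing = 3 µM single concentration | control set = DMSO and PEA EC100 | replicates = n 1 | signal = Fluo-8 fluorescence, 5 s baseline then 140 s kinetic read | measure = percent activation vs PEA EC100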
GPR7 antagonist – antagonists of human GPR7 (neuropeptides B/W receptor 1) | inhibition, % at 4.4 µM | hit rate 1.1% among 290,000 | GPR7-expressing cells, fluorescence antagonist assay | AID 1861; in the data active = inhibition above about 16%, passing the limit was not always enough;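 note: cells stimulated with the agonist NPW; 0% = agonist with vehicle and 100% = vehicle without agonist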
Target sequence (P48145 whole entry, looked up): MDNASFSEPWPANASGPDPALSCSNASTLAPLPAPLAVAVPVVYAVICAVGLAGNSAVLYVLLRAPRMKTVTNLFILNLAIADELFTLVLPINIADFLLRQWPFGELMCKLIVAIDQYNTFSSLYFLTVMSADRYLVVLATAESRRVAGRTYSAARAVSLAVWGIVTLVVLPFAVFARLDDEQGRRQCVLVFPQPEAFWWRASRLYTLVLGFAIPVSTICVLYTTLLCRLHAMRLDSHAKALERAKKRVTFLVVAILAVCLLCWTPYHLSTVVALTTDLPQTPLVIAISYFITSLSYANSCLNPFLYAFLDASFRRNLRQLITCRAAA
TAAR1 antagonist – human TAAR1 antagonism | CHO RD-HGA16 TAAR1, Fluo-8 calcium fluorescence, antagonist | AID 624466 | hit rate 1.5% among 360,000 | inhibition, % at 3 µM;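 active = inhibition above a per-plate cutoff, the mean inhibition of test compounds on that plate plus 3 SD, cut at about 49% in these data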;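 note: 0% = DMSO plus EC80 beta-PEA response and 100% = DMSO alone without agonist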
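Material: RD-HGA16 CHO cells with stable hTAAR1 and Gα16; Dosing: single nominal final test compound concentration of 3 µM; Schedule: seeding 17-24 h prior, 75-min 37 °C, 30-min RT dye loading; Detection: kinetic Fluo-8 calcium fluorescence measurement; Measure: % inhibition from peak post-agonist over basal fluorescence ratio; Benchmarks: vehicle and agonist controls.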
OX1R antag-1 – blocks the human orexin 1 receptor; O43613; OX1R-expressing cells, FRET antagonist read-out; inhibition, % at 6.6 µM; hit rate 1.8% among 330,000; in the data active = inhibition mostly above about 38%, no sharp cut-off; inactive = mostly below about 40%;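 note: 0% = agonist challenge alone and 100% = reference antagonist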
Target sequence (O43613 whole entry, looked up): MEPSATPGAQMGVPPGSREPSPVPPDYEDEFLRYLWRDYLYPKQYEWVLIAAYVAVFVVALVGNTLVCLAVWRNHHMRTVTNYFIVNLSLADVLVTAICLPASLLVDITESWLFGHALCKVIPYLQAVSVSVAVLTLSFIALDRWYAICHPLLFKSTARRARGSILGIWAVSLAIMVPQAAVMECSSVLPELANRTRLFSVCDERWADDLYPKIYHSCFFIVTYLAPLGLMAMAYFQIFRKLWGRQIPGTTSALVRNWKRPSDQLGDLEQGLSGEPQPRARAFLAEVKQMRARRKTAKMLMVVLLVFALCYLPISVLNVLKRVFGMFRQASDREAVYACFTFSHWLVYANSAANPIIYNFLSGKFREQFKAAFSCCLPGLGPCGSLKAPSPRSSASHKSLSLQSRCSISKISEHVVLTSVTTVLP
OX1R antag-2 – human HCRTR1 antagonism. O43613. CHO/OX1R cells, Fluo-8 calcium fluorescence, orexin A. inhibition, % at 5 µM. hit rate 0.43% among 330,000. AID 434989;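 active = inhibition above its plate's threshold, mean inhibition of all tested compounds on the plate plus 3 SD, cut at about 37% in these data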;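 note: 0% = orexin A challenge wells and 100% = SB-334867-A antagonist wells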
CHO parental Ca – counter-screen for OX1R antagonists: effect in parental CHO cells; inhibition, % at 5.6 µM; parental CHO-K1, ATP-induced calcium, Fluo-8 fluorescence; AID 463079; hit rate 0.63% among 330,000;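 active = inhibition above that plate's mean sample inhibition plus 3 SD, cut at about 26% in these data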;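 note: 0% = ATP-challenged DMSO wells and 100% = DMSO wells without ATP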
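Assay system – parental CHO cells · Reagent – ATP stimulus · Detection – intracellular calcium via Fluo-8 no-wash fluorescent dye · Evaluation – percent inhibition of ATP-evoked calcium rise, normalized to controls · Controls – ATP wells versus no-ATP DMSO wells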
TAAR1 ag conf – confirmation of human TAAR1 agonists; shares compounds with TAAR1 ag; hit rate 82% among 2,400; AID 651783; activation, % at 3 µM; CHO RD-HGA16 TAAR1, Fluo-8 calcium fluorescence; scaled: DMSO 0%, maximal phenethylamine 100%;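 active = activation above a cutoff set at the run's mean compound activation plus 3 SD, cut at about 39% in these data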
Ga16 ag counter – nonselective agonist in parental cells, TAAR1 agonist counter-screen. activation, % at 3 µM. shares compounds with TAAR1 ag. hit rate 50% among 2,400. CHO-Ga16 parental, Fluo-8 calcium fluorescence; normalized to maximal ATP response, DMSO zero;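 active = activation above the run cutoff, the mean activation over all tested wells plus 3 SD, cut at about 12% in these data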;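 note: 0% = DMSO wells and 100% = maximal ATP response on the peak over basal ratio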
TAAR1 desensitize – TAAR1 response desensitization, agonist counter-screen; shares compounds with TAAR1 ag; CHO RD-HGA16 hTAAR1, Fluo-8 calcium, beta-PEA response inhibition; inhibition, % at 3 µM; hit rate 46% among 2,400; AID 651951;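 active = inhibition above the run cutoff, the mean inhibition of all test compounds plus 3 SD, cut at about 49% in these data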;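 note: beta-PEA stimulus applied at its EC80; loss of beta-PEA calcium signal after compound pretreatment read as receptor desensitization; 0% = DMSO with beta-PEA at EC80 and 100% = DMSO alone without agonist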
Ga16 antag count – counter-screen for TAAR1 agonists: nonselective Ga16 antagonists. shares compounds with TAAR1 ag. CHO-Ga16 ATP-induced calcium, Fluo-8 fluorescence. inhibition, % at 3 µM. hit rate 39% among 2,400;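 active = inhibition above the plate's mean compound inhibition plus 3 SD, computed per plate, cut at about 22% in these data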;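 note: 0% = EC80 ATP with DMSO and 100% = DMSO wells without ATP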
Numbers without * were called inactive; . = no result shown; ! = not active in a repeat.

SMILES	TAAR1 ag	GPR7 antagonist	TAAR1 antagonist	OX1R antag-1	OX1R antag-2	CHO parental Ca	TAAR1 ag conf	Ga16 ag counter	TAAR1 desensitize	Ga16 antag count
COc1ccccc1CCn1cnc(-c2ccc(Cl)cc2)c1CC(C)C	53*	.	66*	.	.	.	84*	3	55*	19
COc1cccc(C(=O)N2CCC[C@H]2C(=O)N2CCC[C@H]2C(=O)N[C@@H](C)c2ccccc2)c1	-1	.	4	.	.	.	.	.	.	.
CCOC(=O)/C(=C(/C)N)C1CC(=O)NC1=O (stereo not drawn)	2	.	-5	.	.	.	.	.	.	.
COc1cccc(NC(=O)c2nnn(CC(=O)Nc3cc(C)cc(C)c3)c2N)c1	5	-3	-15	-3	-3	10	.	.	.	.
COCCCN1C(=O)C(CC(=O)NC2CCCCC2)CC(C(=O)N2CCCCCC2)=C1C (stereo not drawn)	-1	.	7	.	.	.	.	.	.	.
N#C/C(=C\c1cccs1)C(=O)c1ccccc1Cl	59*	-22	54*	1	10	2	53*	33*	72*	59*
COc1cccc(NC(=O)N(C)C[C@@H]2OCc3cnnn3CCCC(=O)N([C@H](C)CO)C[C@@H]2C)c1	3	.	-2	.	.	.	.	.	.	.
COc1cccc(CN2CCN(C(=O)c3cc(-c4ccccn4)nc4ccc(Cl)cc34)CC2)c1	6	-14	31	18	-22	-12	.	.	.	.
Cn1c(-c2ccc3c(c2)OCO3)cnc1NC(=O)CCC(=O)NCCc1ccccc1	47*	-9	24	0	5	-10	40*	-1	9	10
O=C(N/N=C/c1cc2c(cc1[N+](=O)[O-])OCO2)c1ccc2c(c1)OCO2	1	-4	-28	7	-20	-3	.	.	.	.
COc1ccc(CCC(C)NCCc2ccc(Cl)cc2Cl)cc1 (stereo not drawn)	48*	12	36	7	-18	0	48*	22*	43	24*
Cc1cc(C(=O)N2CCCC(CO)(Cc3ccc(F)cc3F)C2)nn1C (stereo not drawn)	3	.	6	.	.	.	.	.	.	.
COc1cc(/C=C2\SC(=S)N(CC(=O)Nc3ccccn3)C2=O)cc(OC)c1OC	87*	-5	4	19	-24	-18	114*	67*	64*	30*
COc1ccc(NS(=O)(=O)c2cc(NC(=O)Cc3cccs3)ccc2C)cc1	1	15	-3	28	-12	-8	.	.	.	.
O=C(Nc1ccc(Cl)c(C(F)(F)F)c1)NC1CC2CCCC(C1)N2C1CC1 (stereo not drawn)	68*	-1	25	10	-12	-3	70*	25*	41	25*
O=C(O)c1ccc(-c2nc(-c3ccccc3Cl)cs2)cc1	49*	-5	11	-3	2	4	18	19*	21	14
Cc1nc2nc[nH]n2c(=O)c1NS(=O)(=O)c1ccc(F)cc1	6	-6	9	8	0	1	.	.	.	.
CC(=O)Nc1cnc(-c2ccccc2O)cn1	3	.	-16	.	.	.	.	.	.	.
COc1cccc(-c2c(C(=O)N/N=C(\C)c3cccs3)nnn2-c2nonc2N)c1	140*	-19	87*	28	-22	-27	115*	84*	78*	28*
NC(N)=N/N=C/c1c(Cl)cccc1Cl	61*	-5	54*!	6	-11	-7	88*	2	91*	9
CCCCc1c(-c2ccccc2OC)ncn1CCc1cccc(F)c1	69*	.	43	.	.	.	66*	4	74*	21
CCCCCOc1ccc(CSC(=N)N)cc1[N+](=O)[O-]	59*	20	28	30	-27	-10	104*	59*	69*	29*
O=C(OCc1ccc(Cl)c(Cl)c1)c1ccc[nH]1	4	10	4	7	-14	-4	.	.	.	.
COc1cccc2cc(-c3nc4ccccc4[nH]3)c(=O)oc12	8	-13	14	32	-14	-2	.	.	.	.
NC(Cc1ccc(F)cc1)c1csc(Nc2nccc(C(F)(F)F)n2)n1 (stereo not drawn)	72*	.	27	.	.	.	86*	54*	56*	55*
SMILES	TAAR1 ag	GPR7 antagonist	TAAR1 antagonist	OX1R antag-1	OX1R antag-2	CHO parental Ca	TAAR1 ag conf	Ga16 ag counter	TAAR1 desensitize	Ga16 antag count
Cc1c(Cl)cccc1NC(=O)Cc1ccc([N+](=O)[O-])cc1	56*	12	18	5	-16	-1	31	17*	15	13
CC(C)c1cc(Cn2c3ccccc3c(=O)n2C(C)Cn2cc(-c3ccccc3)nn2)on1 (stereo not drawn)	1	.	4	.	.	.	.	.	.	.
O=C(CCN1Cc2ccccc2C1)c1ccc2c(c1)OCCO2	38*	-5	7	12	-8	-3	68*	3	13	12
Cc1noc(C)c1NC(=O)N(C)C[C@H]1OCc2cn(nn2)CCCC(=O)N([C@H](C)CO)C[C@@H]1C	1	.	-1	.	.	.	.	.	.	.
COc1ccc(OC)c(S(=O)(=O)NC(=O)C2(C)CCN2C(=O)c2ccco2)c1 (stereo not drawn)	2	.	-26	.	.	.	.	.	.	.
COc1ccc(N2CCN(c3nc(Nc4ccc(F)cc4)nc(OC)n3)CC2)cc1	.	-3	.	.	.	.	.	.	.	.
O=C(NCCc1ccc(O)c(Br)c1)c1ccc(Br)o1	19	.	4	.	.	.	.	.	.	.
COC(=O)c1ccc(-c2ccc(CNCC(O)c3ccccc3)o2)cc1 (stereo not drawn)	39*	-4	2	12	-17	-17	26	5	14	5
COC(=O)C1=C(C)N(Cc2cccc(C(F)(F)F)c2)C(=NCc2ccc(C(F)(F)F)cc2)NC1c1ccc(Cl)cc1 (stereo not drawn)	13	.	31	.	.	.	.	.	.	.
O=C1NC(=O)C2(CCCc3c([N+](=O)[O-])cccc32)N1 (stereo not drawn)	2	.	9	.	.	.	.	.	.	.
COc1ccc(C2=CC(=O)N(Nc3ccccc3)C2=O)cc1	33	-3	-3	20	5	6	.	.	.	.
CN1C(=O)C2C3c4ccccc4C(c4ccccc43)[C@@H]2C1=O (stereo partly drawn)	4	0	-6	9	-18	-3	.	.	.	.
O=C(CSc1ccccc1)Nc1ccc(C(=O)Nc2ccc(O)cc2)cc1	75*	5	27	.	.	.	1	0	3	14
CCC(C)(C)n1nnnc1C(c1ccc(O)c(OC)c1)N1CCc2ccccc2C1 (stereo not drawn)	104*	0	92*	10	-22	-8	106*	15*	100*	12
Fc1cccc(NC(=S)NCCc2ccccc2)c1	29	3	-13	30	-18	1	.	.	.	.
